Assay results from ChEMBL document CHEMBL4184148 (Bioorg Med Chem Lett, 2017).

How the values were obtained:
[1] = biological target: Mitogen-activated protein kinase kinase kinase 7 (Homo sapiens) (UniProt O43318); assay: Binding affinity to wild-type human partial length TAK1 (M1 to Q303 residues) expressed in HEK293 cells at 1 uM by Kinomescan method relative to control; type: cell-based
[2] = test system: Phosphatidylinositol 4,5-bisphosphate 3-kinase catalytic subunit alpha isoform (Homo sapiens), P42336 [Q546K]; assay: Binding affinity to human partial length PIK3CA Q546K mutant (R108 to N1068 residues) expressed in HEK293 cells at 1 uM by Kinomescan method relative to control; type: cell-based
[3] = biological target: Serine/threonine-protein kinase Nek11 (Homo sapiens) (UniProt Q8NG66); assay: Binding affinity to wild-type human partial length NEK11 (M1 to E313 residues) expressed in HEK293 cells at 1 uM by Kinomescan method relative to control; type: cell-based
[4] = biological target: Serine/threonine-protein kinase MARK1 (Homo sapiens) (UniProt Q9P0L2); assay: Binding affinity to wild-type human partial length MARK1 (Q30 to T341 residues) expressed in Escherichia coli BL21 at 1 uM by Kinomescan method relative to control
[5] = test system: Phosphatidylinositol 4,5-bisphosphate 3-kinase catalytic subunit alpha isoform (Homo sapiens), P42336 [H1047Y]; assay: Binding affinity to human partial length PIK3CA H1047Y mutant (R108 to N1068 residues) expressed in HEK293 cells at 1 uM by Kinomescan method relative to control; type: cell-based
[6] = biological target: Serine/threonine-protein kinase LATS1 (Homo sapiens) (UniProt O95835); assay: Binding affinity to wild-type human partial length LATS1 (Q678 to V1130 residues) expressed in Escherichia coli BL21 at 1 uM by Kinomescan method relative to control
[7] = biological target: Mitogen-activated protein kinase kinase kinase kinase 3 (Homo sapiens) (UniProt Q8IVH8); assay: Binding affinity to wild-type human partial length MAP4K3 (M1 to D301 residues) expressed in Escherichia coli BL21 at 1 uM by Kinomescan method relative to control
[8] = biological target: Glycogen synthase kinase-3 beta (Homo sapiens) (UniProt P49841); assay: Binding affinity to wild-type human full length GSK3B (M1 to T433 residues) expressed in HEK293 cells at 1 uM by Kinomescan method relative to control; type: cell-based
Method in brief: (§1)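 Run as one kinome-wide competition binding panel with each compound at a single fixed concentration. Results were plotted as a kinome-wide selectivity map.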

Aurora kinase B = Aurora kinase B (Homo sapiens, UniProt Q96GD4); assay: Inhibition of recombinant full length His-tagged human Aurora B expressed in baculovirus expression system by Z'LYTE assay
Method in brief: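 Z'LYTE biochemical kinase assay run at the Km ATP concentration for each kinase. IC50 was determined and reported ± standard error.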

[9] = test system: Mast/stem cell growth factor receptor Kit (Homo sapiens), P10721 [A829P]; assay: Binding affinity to human partial length KIT A829P mutant (I571 to D952 residues) expressed in HEK293 cells at 1 uM by Kinomescan method relative to control; type: cell-based
[10] = test system: Epidermal growth factor receptor (Homo sapiens), P00533 [L858R,T790M]; assay: Binding affinity to human partial length EGFR L858R/T790M double mutant (R669 to V1011 residues) expressed in HEK293 cells at 1 uM by Kinomescan method relative to control; type: cell-based
[11] = biological target: Focal adhesion kinase 1 (Homo sapiens) (UniProt Q05397); assay: Binding affinity to wild-type human partial length FAK (D402 to R696 residues) expressed in Escherichia coli BL21 at 1 uM by Kinomescan method relative to control
[12] = biological target: Calcium/calmodulin-dependent protein kinase type II subunit delta (Homo sapiens) (UniProt Q13557); assay: Binding affinity to wild-type human partial length CAMK2D (M1 to E329 residues) expressed in Escherichia coli BL21 at 1 uM by Kinomescan method relative to control
[13] = biological target: Phosphatidylinositol 5-phosphate 4-kinase type-2 beta (Homo sapiens) (UniProt P78356); assay: Binding affinity to wild-type human full length PIP5K2B (M1 to T416 residues) expressed in Escherichia coli BL21 at 1 uM by Kinomescan method relative to control
Method in brief: (§2)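 Kinome-wide competition binding panel run by an outside provider, with each compound tested at a single concentration. Activity is read against the kinase panel.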

[14] = biological target: Inhibitor of nuclear factor kappa-B kinase subunit alpha (Homo sapiens) (UniProt O15111); assay: Binding affinity to wild-type human full length IKK-alpha (M1 to E745 residues) expressed in HEK293 cells at 1 uM by Kinomescan method relative to control; type: cell-based; method in brief: as §1
[15] = biological target: Ephrin type-A receptor 1 (Homo sapiens) (UniProt P21709); assay: Binding affinity to wild-type human partial length EPHA1 (V588 to I913 residues) expressed in Escherichia coli BL21 at 1 uM by Kinomescan method relative to control
[16] = biological target: Mitogen-activated protein kinase 6 (Homo sapiens) (UniProt Q16659); assay: Binding affinity to wild-type human partial length ERK3 (M1 to P413 residues) expressed in Escherichia coli BL21 at 1 uM by Kinomescan method relative to control
[17] = biological target: Serine/threonine-protein kinase PRP4 homolog (Homo sapiens) (UniProt Q13523); assay: Binding affinity to wild-type human partial length PRP4 (D657 to I1007 residues) expressed in Escherichia coli BL21 at 1 uM by Kinomescan method relative to control
[18] = biological target: Ephrin type-A receptor 2 (Homo sapiens) (UniProt P29317); assay: Binding affinity to wild-type human partial length EPHA2 (T593 to V891 residues) expressed in Escherichia coli BL21 at 1 uM by Kinomescan method relative to control
[19] = biological target: Casein kinase I isoform gamma-1 (Homo sapiens) (UniProt Q9HCP0); assay: Binding affinity to wild-type human partial length CSNK1G1 (T15 to S353 residues) expressed in Escherichia coli BL21 at 1 uM by Kinomescan method relative to control
[20] = biological target: Serine/threonine-protein kinase D2 (Homo sapiens) (UniProt Q9BZL6); assay: Binding affinity to wild-type human partial length PRKD2 (A519 to E838 residues) expressed in Escherichia coli BL21 at 1 uM by Kinomescan method relative to control
[21] = biological target: Serine/threonine-protein kinase Sgk2 (Homo sapiens) (UniProt Q9HBY8); assay: Binding affinity to wild-type human partial length SGK2 (L54 to C427 residues) expressed in HEK293 cells at 1 uM by Kinomescan method relative to control; type: cell-based
[22] = biological target: Inhibitor of nuclear factor kappa-B kinase subunit beta (Homo sapiens) (UniProt O14920); assay: Binding affinity to wild-type human full length IKK-beta (M1 to S756 residues) expressed in HEK293 cells at 1 uM by Kinomescan method relative to control; type: cell-based; method in brief: as §1
[23] = test system: Receptor-type tyrosine-protein kinase FLT3 (Homo sapiens), P36888 [R834Q]; assay: Binding affinity to human partial length FLT3 R834Q mutant (V592 to Y969 residues) expressed in HEK293 cells at 1 uM by Kinomescan method relative to control; type: cell-based
[24] = biological target: Protein-tyrosine kinase 2-beta (Homo sapiens) (UniProt Q14289); assay: Binding affinity to wild-type human full length PYK2 (M1 to E967 residues) expressed in Escherichia coli BL21 at 1 uM by Kinomescan method relative to control; method in brief: as §2

Mitogen-activated protein kinase kinase kinase kinase 3 (Homo sapiens), sequence (Q8IVH8 whole entry, the tested form may be a part): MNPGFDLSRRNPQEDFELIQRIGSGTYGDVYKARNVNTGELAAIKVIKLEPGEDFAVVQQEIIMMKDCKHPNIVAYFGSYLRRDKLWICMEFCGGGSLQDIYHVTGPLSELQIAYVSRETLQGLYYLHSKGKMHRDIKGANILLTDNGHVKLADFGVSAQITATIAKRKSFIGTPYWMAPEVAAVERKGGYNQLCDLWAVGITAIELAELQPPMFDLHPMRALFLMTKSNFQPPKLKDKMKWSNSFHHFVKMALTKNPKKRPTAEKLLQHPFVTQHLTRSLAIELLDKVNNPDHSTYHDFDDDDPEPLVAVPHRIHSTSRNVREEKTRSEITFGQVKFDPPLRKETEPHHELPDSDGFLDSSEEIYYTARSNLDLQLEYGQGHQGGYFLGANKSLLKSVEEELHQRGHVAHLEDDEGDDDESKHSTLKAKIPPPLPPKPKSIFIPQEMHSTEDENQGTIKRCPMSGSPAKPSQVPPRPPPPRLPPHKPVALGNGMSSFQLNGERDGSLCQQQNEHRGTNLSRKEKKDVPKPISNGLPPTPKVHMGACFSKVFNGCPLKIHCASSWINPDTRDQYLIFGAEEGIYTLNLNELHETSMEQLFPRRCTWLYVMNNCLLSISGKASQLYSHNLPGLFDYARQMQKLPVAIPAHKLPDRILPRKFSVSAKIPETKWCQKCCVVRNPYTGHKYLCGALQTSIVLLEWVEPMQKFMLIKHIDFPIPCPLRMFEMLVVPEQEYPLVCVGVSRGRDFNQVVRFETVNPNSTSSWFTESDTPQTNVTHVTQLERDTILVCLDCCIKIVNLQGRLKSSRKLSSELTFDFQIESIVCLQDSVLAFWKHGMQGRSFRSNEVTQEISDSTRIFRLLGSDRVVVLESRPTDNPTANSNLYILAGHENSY
Phosphatidylinositol 5-phosphate 4-kinase type-2 beta (Homo sapiens), sequence (P78356 whole entry, the tested form may be a part): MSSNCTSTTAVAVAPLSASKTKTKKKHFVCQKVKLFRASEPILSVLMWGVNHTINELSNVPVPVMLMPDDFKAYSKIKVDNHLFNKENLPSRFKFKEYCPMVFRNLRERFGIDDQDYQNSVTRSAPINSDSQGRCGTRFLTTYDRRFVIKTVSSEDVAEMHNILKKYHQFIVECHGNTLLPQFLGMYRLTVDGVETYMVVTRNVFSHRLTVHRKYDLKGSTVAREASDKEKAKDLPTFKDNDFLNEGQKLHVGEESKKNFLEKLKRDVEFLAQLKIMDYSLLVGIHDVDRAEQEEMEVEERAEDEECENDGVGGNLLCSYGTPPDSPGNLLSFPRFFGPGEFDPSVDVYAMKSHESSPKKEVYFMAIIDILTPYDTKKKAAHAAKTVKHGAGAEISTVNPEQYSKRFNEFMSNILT
Ephrin type-A receptor 2 (Homo sapiens), sequence (P29317 whole entry, the tested form may be a part, canonical isoform): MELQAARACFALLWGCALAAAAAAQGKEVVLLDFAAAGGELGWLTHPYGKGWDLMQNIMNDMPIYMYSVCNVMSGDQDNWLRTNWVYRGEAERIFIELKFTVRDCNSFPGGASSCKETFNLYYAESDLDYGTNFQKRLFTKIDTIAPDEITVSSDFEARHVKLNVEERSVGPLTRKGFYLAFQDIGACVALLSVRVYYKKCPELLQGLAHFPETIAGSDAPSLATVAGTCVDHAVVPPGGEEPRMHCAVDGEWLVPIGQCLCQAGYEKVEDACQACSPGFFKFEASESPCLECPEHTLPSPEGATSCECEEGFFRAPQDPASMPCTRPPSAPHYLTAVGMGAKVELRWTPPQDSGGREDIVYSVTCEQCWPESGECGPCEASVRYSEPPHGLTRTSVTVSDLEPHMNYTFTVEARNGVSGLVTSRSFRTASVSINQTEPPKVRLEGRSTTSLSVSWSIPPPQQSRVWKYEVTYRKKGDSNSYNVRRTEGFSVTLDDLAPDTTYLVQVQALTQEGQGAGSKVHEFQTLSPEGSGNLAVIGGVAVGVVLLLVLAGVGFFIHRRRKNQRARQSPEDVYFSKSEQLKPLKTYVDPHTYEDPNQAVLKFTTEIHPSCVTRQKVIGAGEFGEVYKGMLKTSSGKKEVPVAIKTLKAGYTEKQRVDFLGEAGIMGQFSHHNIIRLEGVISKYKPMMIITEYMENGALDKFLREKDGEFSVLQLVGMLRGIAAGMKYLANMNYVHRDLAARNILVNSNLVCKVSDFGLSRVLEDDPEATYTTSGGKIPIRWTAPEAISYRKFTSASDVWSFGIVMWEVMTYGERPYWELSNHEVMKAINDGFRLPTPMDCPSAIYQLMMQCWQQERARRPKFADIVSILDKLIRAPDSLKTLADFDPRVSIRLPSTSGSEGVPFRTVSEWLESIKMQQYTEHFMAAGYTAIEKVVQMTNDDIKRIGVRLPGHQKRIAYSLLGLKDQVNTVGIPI
Phosphatidylinositol 4,5-bisphosphate 3-kinase catalytic subunit alpha isoform (Homo sapiens), P42336 [H1047Y], sequence (P42336 whole entry H1047Y, the tested form may be a part, canonical isoform): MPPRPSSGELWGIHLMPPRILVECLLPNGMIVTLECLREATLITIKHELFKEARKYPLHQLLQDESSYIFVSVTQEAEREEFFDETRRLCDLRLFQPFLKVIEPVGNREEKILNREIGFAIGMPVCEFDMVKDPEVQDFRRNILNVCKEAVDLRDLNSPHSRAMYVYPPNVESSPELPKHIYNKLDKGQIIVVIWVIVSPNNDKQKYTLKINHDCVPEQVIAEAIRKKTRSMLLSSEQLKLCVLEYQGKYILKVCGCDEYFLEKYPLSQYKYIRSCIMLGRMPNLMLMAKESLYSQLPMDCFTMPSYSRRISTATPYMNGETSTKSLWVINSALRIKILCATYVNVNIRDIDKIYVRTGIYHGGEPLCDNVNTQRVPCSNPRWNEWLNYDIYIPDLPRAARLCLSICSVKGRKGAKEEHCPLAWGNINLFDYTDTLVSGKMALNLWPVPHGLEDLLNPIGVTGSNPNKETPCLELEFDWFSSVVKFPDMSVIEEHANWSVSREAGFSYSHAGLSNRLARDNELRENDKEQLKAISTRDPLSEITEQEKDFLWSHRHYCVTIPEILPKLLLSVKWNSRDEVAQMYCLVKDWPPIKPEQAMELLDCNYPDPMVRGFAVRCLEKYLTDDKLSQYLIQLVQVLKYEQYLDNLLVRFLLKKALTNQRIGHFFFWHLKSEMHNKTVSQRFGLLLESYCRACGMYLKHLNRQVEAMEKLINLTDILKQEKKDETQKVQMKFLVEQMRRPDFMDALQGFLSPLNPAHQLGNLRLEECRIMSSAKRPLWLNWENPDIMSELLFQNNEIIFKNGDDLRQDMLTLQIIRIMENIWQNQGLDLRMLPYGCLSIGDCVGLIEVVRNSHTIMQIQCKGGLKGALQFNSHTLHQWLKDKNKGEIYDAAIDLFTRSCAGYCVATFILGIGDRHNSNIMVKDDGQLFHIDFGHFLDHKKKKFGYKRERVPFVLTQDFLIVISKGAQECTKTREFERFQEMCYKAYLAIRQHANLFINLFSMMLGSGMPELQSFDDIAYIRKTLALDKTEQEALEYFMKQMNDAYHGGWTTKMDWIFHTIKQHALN
Mitogen-activated protein kinase kinase kinase 7 (Homo sapiens), sequence (O43318 whole entry, the tested form may be a part, canonical isoform): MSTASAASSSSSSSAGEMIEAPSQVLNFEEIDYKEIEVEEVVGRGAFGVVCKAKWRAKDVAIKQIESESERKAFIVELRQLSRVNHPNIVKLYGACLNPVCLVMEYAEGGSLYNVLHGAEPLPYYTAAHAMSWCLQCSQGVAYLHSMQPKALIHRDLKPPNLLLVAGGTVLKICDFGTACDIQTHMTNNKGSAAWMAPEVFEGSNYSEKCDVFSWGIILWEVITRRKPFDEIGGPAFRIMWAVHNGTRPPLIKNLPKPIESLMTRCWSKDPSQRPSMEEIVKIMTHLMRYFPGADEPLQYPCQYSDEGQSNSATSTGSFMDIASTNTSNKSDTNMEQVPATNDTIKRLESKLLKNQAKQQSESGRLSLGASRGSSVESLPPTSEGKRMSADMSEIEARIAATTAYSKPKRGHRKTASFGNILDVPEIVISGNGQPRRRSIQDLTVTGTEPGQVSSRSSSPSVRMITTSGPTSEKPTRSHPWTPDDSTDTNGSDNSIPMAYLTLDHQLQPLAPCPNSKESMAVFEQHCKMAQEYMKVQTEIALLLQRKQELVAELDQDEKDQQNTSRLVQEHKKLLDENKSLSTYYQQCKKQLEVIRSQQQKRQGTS
Calcium/calmodulin-dependent protein kinase type II subunit delta (Homo sapiens), sequence (Q13557 whole entry, the tested form may be a part): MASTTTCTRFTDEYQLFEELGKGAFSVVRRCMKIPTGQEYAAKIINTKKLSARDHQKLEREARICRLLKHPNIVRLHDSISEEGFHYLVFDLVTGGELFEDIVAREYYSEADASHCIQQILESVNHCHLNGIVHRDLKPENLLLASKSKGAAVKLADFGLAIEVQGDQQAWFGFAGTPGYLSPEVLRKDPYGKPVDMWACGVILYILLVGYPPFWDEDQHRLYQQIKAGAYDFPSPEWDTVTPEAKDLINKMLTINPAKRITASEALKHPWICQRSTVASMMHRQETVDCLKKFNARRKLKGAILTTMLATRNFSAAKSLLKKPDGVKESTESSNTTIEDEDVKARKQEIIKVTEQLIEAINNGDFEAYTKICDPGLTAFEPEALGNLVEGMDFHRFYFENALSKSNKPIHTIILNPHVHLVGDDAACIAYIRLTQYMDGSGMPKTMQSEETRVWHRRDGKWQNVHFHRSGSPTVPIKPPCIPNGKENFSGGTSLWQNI
Casein kinase I isoform gamma-1 (Homo sapiens), sequence (Q9HCP0 whole entry, looked up, the tested form may be a part, canonical isoform): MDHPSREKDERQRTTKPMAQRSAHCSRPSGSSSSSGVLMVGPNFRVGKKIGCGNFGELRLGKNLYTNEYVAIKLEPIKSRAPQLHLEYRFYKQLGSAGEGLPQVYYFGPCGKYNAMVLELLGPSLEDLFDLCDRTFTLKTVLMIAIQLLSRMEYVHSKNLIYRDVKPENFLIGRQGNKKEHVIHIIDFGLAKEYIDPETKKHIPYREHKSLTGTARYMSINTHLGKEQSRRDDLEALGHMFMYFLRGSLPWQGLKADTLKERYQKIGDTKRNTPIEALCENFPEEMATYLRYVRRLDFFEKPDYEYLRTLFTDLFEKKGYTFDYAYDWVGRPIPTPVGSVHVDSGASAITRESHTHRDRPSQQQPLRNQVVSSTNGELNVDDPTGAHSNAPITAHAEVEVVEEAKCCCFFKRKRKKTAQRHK

Row | Structure (SMILES) | Activity [1] [%] | Activity [2] [%] | Activity [3] [%] | Activity [4] [%] | Activity [5] [%] | Activity [6] [%] | Activity [7] [%] | Activity [8] [%] | IC50 (Aurora kinase B) [nM] | Activity [9] [%] | Activity [10] [%] | Activity [11] [%] | Activity [12] [%] | Activity [13] [%] | Activity [14] [%] | Activity [15] [%] | Activity [16] [%] | Activity [17] [%] | Activity [18] [%] | Activity [19] [%] | other results
1 | CCC(=O)Nc1ccc(C(=O)Nc2ccc(Nc3ncc4c(n3)N(C)c3ccc(C)cc3C(=O)N4C)cc2)cc1 | 66 | 78 | 96 | 85 | 72 | 100 | 79 | 82 | 41 | 54 | 96 | 99 | 99 | 94 | 99 | 100 | 81 | 100 | 96 | 100 | Activity [20]: 98%; Activity [21]: 70%; Activity [22]: 95%; Activity [23]: 86%; Activity [24]: 95%
2 | C=CC(=O)Nc1ccc(C(=O)Nc2ccc(Nc3ncc4c(n3)N(C)c3ccc(C)cc3C(=O)N4C)cc2)cc1 | 96 | 77 | 100 | 84 | 62 | 99 | 97 | 92 | 29 | 99 | 100 | 92 | 100 | 83 | 100 | 97 | 97 | 99 | 93 | 100 | Activity [20]: 98%; Activity [21]: 100%; Activity [22]: 97%; Activity [23]: 98%; Activity [24]: 97%
